Measured values from ChEMBL document CHEMBL4715825, “Synthesis and biological evaluations of marine oxohexadecenoic acids: PPARα/γ dual agonism and anti-diabetic target gene effects” (Eur J Med Chem, 2018).
The source made the active and inactive calls. The calls are words filed in the database; no cut-off is given here.

Experiments:
[1] = target: T1, Peroxisome proliferator-activated receptor alpha (Homo sapiens, UniProt Q07869); assay: Agonist activity at recombinant human PPARalpha LBD (168 to 468 residues) expressed in African green monkey COS-1 cells incubated for 18 hrs by luciferase reporter gene assay; format: cell-based
T1 sequence (Q07869 whole entry): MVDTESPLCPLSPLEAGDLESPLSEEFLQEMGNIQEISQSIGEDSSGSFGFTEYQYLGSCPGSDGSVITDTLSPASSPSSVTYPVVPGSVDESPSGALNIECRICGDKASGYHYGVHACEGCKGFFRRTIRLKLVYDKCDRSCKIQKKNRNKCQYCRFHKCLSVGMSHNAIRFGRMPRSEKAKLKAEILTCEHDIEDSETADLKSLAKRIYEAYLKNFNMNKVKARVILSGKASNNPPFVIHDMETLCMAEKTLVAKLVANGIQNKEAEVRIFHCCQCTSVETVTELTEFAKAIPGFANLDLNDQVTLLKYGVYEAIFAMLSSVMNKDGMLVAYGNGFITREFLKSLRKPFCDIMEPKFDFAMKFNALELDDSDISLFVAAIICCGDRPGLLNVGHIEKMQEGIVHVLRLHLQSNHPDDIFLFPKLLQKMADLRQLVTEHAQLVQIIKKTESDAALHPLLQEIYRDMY
In short: (§1)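 Transient Gal4 one-hybrid assay in COS-1 cells (7×10^4 per well), transfected 24 h after seeding. Plasmids were Gal4-DBD fused to the human nuclear receptor LBD, a 5×UAS-SV40 luciferase reporter and pRL-CMV Renilla control. Ligand in DMSO (final 0.1%) was added 5 h post-transfection. Dual-luciferase activity was read after 18 h, expressed as RLU, from three biological replicates in quadruplicate.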

[2] = target: T2, Peroxisome proliferator-activated receptor alpha (Homo sapiens) (UniProt Q07869); assay: Agonist activity at recombinant human PPARalpha LBD (168 to 468 residues) expressed in African green monkey COS-1 cells at 25 to 50 uM incubated for 18 hrs by luciferase reporter gene assay; format: cell-based; settings: filed as agonist, dose 25-50 µM; in short: as §1
T2 sequence (whole entry): T1 sequence (Q07869 whole entry)

[3] = target: T2, Peroxisome proliferator-activated receptor alpha (Homo sapiens); assay: Agonist activity at human PPARalpha in human HuH-7 cells assessed as increase in CPT1A gene expression at 50 uM incubated for 24 hrs by SYBR-green based qPCR analysis; format: cell-based; settings: filed as agonist
In short: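 Cells were seeded at 2×10^5 per well and treated 24 h later with compound in DMSO (final 0.1%). The next day, cells were washed and scraped into RLT buffer. RNA was isolated, and target gene mRNA was quantified by SYBR-green qPCR with specific primers.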

[4] = target: T2, Peroxisome proliferator-activated receptor alpha (Homo sapiens); assay: Agonist activity at human PPARalpha in 8 day differentiated human SGBS cells assessed as increase in FABP4 gene expression at 25 uM incubated for 24 hrs by SYBR-green based qPCR analysis; format: cell-based
In short: (§2)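 SGBS preadipocytes were seeded at passage P6-P8 and grown to confluence. They were differentiated for 4 days in Quickdiff (3FC plus dexamethasone, IBMX and rosiglitazone), then kept in 3FC with medium renewed every fourth day. On day 8, cells were stimulated for 24 h in 3FC with compound:BSA or rosiglitazone. SYBR-green qPCR used gene-specific primers. Data are mean ± SEM of three biological replicates in duplicate.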

[5] = target: T2, Peroxisome proliferator-activated receptor alpha (Homo sapiens); assay: Agonist activity at human PPARalpha in 8 day differentiated human SGBS cells assessed as increase in […] gene expression at 25 uM incubated for 24 hrs by SYBR-green based qPCR analysis; format: cell-based; settings: filed as agonist; in short: as §2
[6] = tested on: SGBS; assay: Induction of adipogenesis in 8 day differentiated human SGBS cells assessed as increase in SCD1 mRNA expression at 25 uM measured upto 12 days by qRT-PCR analysis; format: functional, cell-based; settings: time day <=12
In short: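 SGBS cells were grown to confluence (day 0). Quickdiff medium was supplemented with compound or rosiglitazone for 4 days, followed by 3FC medium. DMSO or DMSO:BSA served as control. RNA was harvested on days 0, 4, 8 and 12, and expression was measured by SYBR-green qPCR. Data are mean ± SEM of at least three biological replicates in duplicate.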

[7] = tested on: SGBS; assay: Effect on diabetic complication pathway in 8 day differentiated human SGBS cells assessed as downregulation of extracellular matrix-recptor interaction genes at 25 uM incubated for 8 days by Illumina sequencing method; format: functional, cell-based
In short: (§3)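 SGBS cells were differentiated 4 days in Quickdiff supplemented with compound:BSA or rosiglitazone, then 4 days in 3FC. Total RNA was extracted, and strand-specific TruSeq libraries were sequenced on NextSeq 500 (2×75 bp paired-end). Reads were aligned to hg19 with Tophat/Bowtie and counted as RPKM by Cufflinks. Values are log2 fold over day 0 cells, grouped into KEGG gene sets (n = 2-4).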

[8] = tested on: SGBS; assay: Effect on diabetic complication pathway in 8 day differentiated human SGBS cells assessed as downregulation of TNF signalling genes at 25 uM incubated for 8 days by Illumina sequencing method; format: functional, cell-based; in short: as §3
[9] = target: T3, Peroxisome proliferator-activated receptor gamma (Homo sapiens) (UniProt P37231); assay: Agonist activity at human PPARgamma in 8 day differentiated human SGBS cells assessed as increase in leptin gene expression at 25 uM incubated for 24 hrs by SYBR-green based qPCR analysis; format: cell-based; settings: filed as agonist
T3 sequence (whole entry): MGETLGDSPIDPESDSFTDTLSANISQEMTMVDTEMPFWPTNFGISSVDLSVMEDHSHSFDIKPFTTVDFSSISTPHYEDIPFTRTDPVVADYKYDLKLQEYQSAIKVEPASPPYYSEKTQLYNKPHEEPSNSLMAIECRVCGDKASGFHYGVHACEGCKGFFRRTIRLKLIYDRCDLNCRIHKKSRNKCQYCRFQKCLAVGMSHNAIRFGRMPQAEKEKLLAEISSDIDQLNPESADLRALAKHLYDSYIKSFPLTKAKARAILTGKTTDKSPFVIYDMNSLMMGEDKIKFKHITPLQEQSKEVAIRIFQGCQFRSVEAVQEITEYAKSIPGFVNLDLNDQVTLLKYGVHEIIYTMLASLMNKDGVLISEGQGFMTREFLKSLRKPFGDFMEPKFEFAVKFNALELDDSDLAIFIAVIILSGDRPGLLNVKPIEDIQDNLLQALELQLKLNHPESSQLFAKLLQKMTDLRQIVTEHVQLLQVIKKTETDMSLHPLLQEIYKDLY

[10] = target: T3, Peroxisome proliferator-activated receptor gamma (Homo sapiens); assay: Agonist activity at human PPARgamma in 8 day differentiated human SGBS cells assessed as decrease in IL-1 beta gene expression at 25 uM incubated for 24 hrs by SYBR-green based qPCR analysis; format: cell-based; settings: filed as agonist
[11] = target: T3, Peroxisome proliferator-activated receptor gamma (Homo sapiens); assay: Agonist activity at human PPARgamma in 8 day differentiated human SGBS cells assessed as decrease in […] gene expression at 25 uM incubated for 24 hrs by SYBR-green based qPCR analysis; format: cell-based; settings: filed as agonist
[12] = target: T3, Peroxisome proliferator-activated receptor gamma (Homo sapiens); assay: Agonist activity at human PPARgamma in 8 day differentiated human SGBS cells assessed as decrease in TNF gene expression at 25 uM incubated for 24 hrs by SYBR-green based qPCR analysis; format: cell-based; settings: filed as agonist
[13] = target: T3, Peroxisome proliferator-activated receptor gamma (Homo sapiens); assay: Agonist activity at human PPARgamma in 8 day differentiated human SGBS cells assessed as increase in SLC2A4 gene expression at 25 uM incubated for 24 hrs by SYBR-green based qPCR analysis; format: cell-based; settings: filed as agonist

Row | EC50 [1] [µM] | Activity [2] | Activity [3] | Activity [4] | Activity [5] | Activity [9] | Activity [10] | Activity [11] | Activity [12] | Activity [13] | SMILES | Activity [6] | Activity [7] | Activity [8]
1 | 20 | Active | Active | inactive | Active | Active | Active | Active | Active | Active | CCCCCCCC(=O)/C=C/CCCCCC(=O)O | Active | Active | Active
2 | 26 | Active | Active | inactive | Active | Active | Active | Active | Active | Active | CCCCC/C=C/C(=O)CCCCCCCC(=O)O | Active | Active | Active
